Assay results from PMC4758401 (Diabetes, Obesity & Metabolism, 2015).
Like-named read-outs stand apart in the source and are kept apart here.

Columns and labels:
Type in all cases: in vivo, patients with type 1 diabetes
plasma glucose = test system: plasma glucose
glucagon = details: for Reduction of AUC0–3 h for glucagon: p < 0.05
How it was run: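 Same crossover design: test compound at 6, 9 or 12 mcg/U insulin or volume-matched placebo, each injected separately alongside subcutaneous regular insulin (30% reduced dose) just before a standard 600-kcal breakfast. Plasma immunoreactive glucagon was measured by radioimmunoassay in samples taken at −15, −5, 15, 30, 45, 60, 90, 120, 150 and 180 min. Incremental AUC0–3 h from baseline was compared with placebo by a linear mixed-effects model (sequence, period, treatment, random patient), two-sided 0.05.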

[1] = Adverse events and hypoglycaemia
How it was run: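 Four-way crossover in adults with type 1 diabetes, one visit per arm over 4 weeks. Before a 600-kcal breakfast, each arm received subcutaneous regular insulin at 30% below the usual rapid-analogue dose, plus a separate masked injection of test compound (6, 9 or 12 mcg/U insulin) or volume-matched placebo. Symptomatic hypoglycaemia was tracked for 24 h after dosing; adverse events were recorded on- and off-treatment.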

[2] = all ratios (6, 9 or 12 mcg/unit insulin)

CC[C@H](C)[C@H](NC(=O)[C@@H]1CCCN1C(=O)CNC(=O)[C@H](Cc1ccccc1)NC(=O)[C@H](CC(N)=O)NC(=O)[C@H](CC(N)=O)NC(=O)[C@H](CO)NC(=O)[C@H](CO)NC(=O)[C@H](Cc1c[nH]cn1)NC(=O)[C@@H](NC(=O)[C@H](CC(C)C)NC(=O)[C@H](Cc1ccccc1)NC(=O)[C@H](CC(N)=O)NC(=O)[C@H](C)NC(=O)[C@H](CC(C)C)NC(=O)[C@H](CCCNC(=N)N)NC(=O)[C@H](CCC(N)=O)NC(=O)[C@@H](NC(=O)[C@H](C)NC(=O)[C@@H]1CSSC[C@H](NC(=O)[C@@H](N)CCCCN)C(=O)N[C@@H](CC(N)=O)C(=O)N[C@@H]([C@@H](C)O)C(=O)N[C@@H](C)C(=O)N[C@@H]([C@@H](C)O)C(=O)N1)[C@@H](C)O)C(C)C)C(=O)N[C@@H](CC(C)C)C(=O)N1CCC[C@H]1C(=O)N1CCC[C@H]1C(=O)N[C@H](C(=O)N[C@@H](CC(N)=O)C(=O)N[C@H](C(=O)NCC(=O)N[C@@H](CO)C(=O)N[C@@H](CC(N)=O)C(=O)N[C@H](C(=O)N[C@@H](Cc1ccc(O)cc1)C(N)=O)[C@@H](C)O)C(C)C)[C@@H](C)O [pramlintide]
Reduction of AUC0–3 h for glucose (plasma glucose; 6 mcg/U ratio vs placebo/insulin, p < 0.001): 60%
Glucose incremental AUC0–3 h, LS mean difference (plasma glucose; 6 mcg–placebo, p <0.001): -205.98 mg·h/dL
Glucose incremental AUC0–3 h, LS mean difference (plasma glucose; 6–9 mcg, p 0.890): -6.04 mg·h/dL
Glucose incremental AUC0–3 h, LS mean difference (plasma glucose; 6–12 mcg, p 0.343): 40.63 mg·h/dL
Glucose incremental AUC0–3 h, LS mean difference (plasma glucose; 9 mcg–placebo, p <0.001): -199.93 mg·h/dL
Glucose incremental AUC0–3 h, LS mean difference (plasma glucose; 9–12 mcg, p 0.280): 46.67 mg·h/dL
Glucose incremental AUC0–3 h, LS mean difference (plasma glucose; 12 mcg–placebo, p <0.001): -246.60 mg·h/dL
Reduction of 0–3‐h glucose increments (plasma glucose; [2]): > 50%
Reduction of AUC0–3 h for glucagon (glucagon; 6 mcg/U ratio vs placebo/insulin): 57%
Glucagon incremental AUC0–3 h, LS mean difference (glucagon; 6 mcg–placebo, p 0.041): -14.23 pg·h/mL
Glucagon incremental AUC0–3 h, LS mean difference (glucagon; 6–9 mcg, p 0.934): 0.57 pg·h/mL
Glucagon incremental AUC0–3 h, LS mean difference (glucagon; 6–12 mcg, p 0.945): -0.47 pg·h/mL
Reduction of AUC0–3 h for glucagon (glucagon; 9 mcg/U ratio vs placebo/insulin): 59%
Glucagon incremental AUC0–3 h, LS mean difference (glucagon; 9 mcg–placebo, p 0.034): -14.80 pg·h/mL
Glucagon incremental AUC0–3 h, LS mean difference (glucagon; 9–12 mcg, p 0.879): -1.05 pg·h/mL
Reduction of AUC0–3 h for glucagon (glucagon; 12 mcg/U ratio vs placebo/insulin): 55%
Glucagon incremental AUC0–3 h, LS mean difference (glucagon; 12 mcg–placebo, p 0.046): -13.75 pg·h/mL
Reduction of 0–3‐h glucagon increments (glucagon; [2]): > 50%
Tolerability ([1]; all ratios (6, 9, 12 mcg/U insulin), single meal-time injection): well tolerated
Symptomatic hypoglycaemia ([1]; during the 24‐h period after pramlintide administration, all ratios): No symptomatic hypoglycaemia occurred
Nausea ([1]; one patient, accompanying each pramlintide/insulin ratio, able to complete each test meal): mild nausea
Mild, asymptomatic hypoglycaemia between test meal days ([1]; one patient, after pramlintide 12 mcg/U): hypoglycaemia 5 and 7 days after receiving pramlintide 12 mcg/U
